Screening results deposited in PubChem by The Scripps Research Institute Molecular Screening Center.
Shown are actives, neighbours in structure and some others; about 1.9% of the full set was active somewhere.
CHRM4 PAM: CHRM4 positive allosteric modulation. 360,000 tested, 0.4% active. activation, % at 3 µM. P08173. CHO-K1 hM4/Gqi5, Fluo-8 calcium fluorescence, ACh EC20; 0% = ACh EC20, 100% = maximal ACh;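 active means activation above its plate's cutoff, the mean activation of sample wells plus 3 SD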
Target sequence (P08173 whole entry, looked up): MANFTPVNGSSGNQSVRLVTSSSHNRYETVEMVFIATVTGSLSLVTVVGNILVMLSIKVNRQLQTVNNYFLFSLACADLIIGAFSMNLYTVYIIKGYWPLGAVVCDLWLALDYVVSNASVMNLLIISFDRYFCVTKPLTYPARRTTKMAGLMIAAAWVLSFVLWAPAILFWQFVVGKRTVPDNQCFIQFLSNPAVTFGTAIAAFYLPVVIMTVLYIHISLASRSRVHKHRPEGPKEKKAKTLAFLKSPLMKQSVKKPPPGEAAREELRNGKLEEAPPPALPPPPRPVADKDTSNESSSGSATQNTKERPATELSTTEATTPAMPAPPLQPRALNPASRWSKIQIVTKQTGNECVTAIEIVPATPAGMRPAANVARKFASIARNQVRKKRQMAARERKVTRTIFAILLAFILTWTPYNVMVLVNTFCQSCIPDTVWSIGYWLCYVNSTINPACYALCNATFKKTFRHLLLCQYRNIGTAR
M4 ag: agonists of human muscarinic M4 receptor (CHRM4). P08173. CHO-K1 hM4/Gqi5, Fluo-8 calcium fluorescence; vehicle 0%, full acetylcholine response 100%. activation, % at 3 µM. 360,000 tested, 0.14% active;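 active means activation above the run mean over all test wells plus 3 SD, cut at about 32% in these data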;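 further: peak over basal fluorescence ratio per well then scaled between controls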
CHRM5 PAM: CHRM5 positive allosteric modulation; P08912; CHO-K1 hM5, Fluo-8 calcium, ACh EC20 PAM; 0% = ACh EC20, 100% = ACh EC100; activation, % at 3 µM; 360,000 tested, 0.3% active; AID 624038;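 active means activation above the run cutoff, the mean activation of all test compounds plus 3 SD, cut at about 18% in these data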
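Assay system: CHO-K1 hM5 cells / Incubation: Fluo-8 loading 80 min at 37 °C plus 30 min room temperature / Technique: Fluo-8 calcium dye fluorescence, kinetic read / Repeats: single replicate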
M5 antag: blocks acetylcholine activation of human M5 receptor. P08912. CHO-hM5 cells, Fluo-8 calcium fluorescence, ACh EC80. inhibition, % at 3 µM. AID 624040. 360,000 tested, 0.59% active;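 active means inhibition above a per-plate cutoff, the mean of that plate's test compounds plus 3 SD, cut at about 27% in these data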
CHRM4 antagonist: CHRM4 antagonism in calcium assay; inhibition, % at 3 µM; CHO-hM4 cells, ACh EC80, Fluo-8 calcium fluorescence; 360,000 tested, 0.73% active;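 active means inhibition above its plate's cutoff, the mean inhibition of sample wells plus 3 SD, cut at about 27% in these data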
M5 ag: CHRM5 agonism in calcium assay; P08912; activation, % at 3 µM; CHO-K1 hM5 cells, Fluo-8 calcium fluorescence; 0% DMSO wells, 100% maximal acetylcholine response; 360,000 tested, 0.19% active;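 active means activation above the run's mean over test compounds plus 3 SD, cut at about 23% in these data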;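 further: signal is peak over basal fluorescence ratio across the kinetic read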
Each line names hits and unclear results; the compound was inactive in the other large screens.

Cc1ccc(S(=O)(=O)NC(=O)C2CCCCC2)cc1	none
CSc1ccc(/C=N/NC(=O)CN2CCN(Cc3ccccc3)CC2)cc1	none
Cc1ccccc1C[n+]1cccc2ccccc21	none
OCCN1CCN(CC/C=C2/c3ccccc3Sc3ccc(Cl)cc32)CC1	none
CN(C)CCC=C1c2ccccc2C=Cc2ccccc21	M5 antag 99, CHRM4 antagonist 99
COc1ccc(OC(C)C(=O)Nc2cccc(OC)c2)cc1 (stereo not drawn)	CHRM5 PAM 19
Cc1ccc(NC(=O)CCNC(=O)c2ccccc2Cl)nc1	none
COC(=O)CCCCCN1C(=O)NC(C2CC2)C(C(=O)OCc2ccccc2)=C1C (stereo not drawn)	M5 antag 29
COC(=O)C[C@H]1C=C[C@H](NS(=O)(=O)c2cn(C)cn2)[C@@H](CO)O1	none
O=C(Nc1nnc(SCCC2OCCO2)s1)C1CC(=O)N(c2ccccc2)C1 (stereo not drawn)	none
Cc1cc(=O)n2nc(N3CCCC(C(=O)NCCCN4CCc5ccccc5C4)C3)sc2n1 (stereo not drawn)	CHRM4 antagonist 28
COc1cccc(Nc2nc(C(N)Cc3ccc(Cl)cc3)cs2)n1 (stereo not drawn)	M4 ag 47, M5 ag 49
Cc1ccc(S(=O)(=O)N2CCOCC2)cc1C(=O)OCC(=O)NC1CCCC1	none
CC1CCN(c2ccccc2NC(=O)c2ccc(C#N)cc2F)CC1	CHRM4 PAM 23
O=C(Oc1ccc(Br)cc1C(=S)N1CCCC1)c1ccccc1F	none
CCC(C(=O)NC1CCCCCC1)c1ccccc1 (stereo not drawn)	none
O=S(=O)(c1cc(Cl)ccc1Cl)N1CC2CCCN2c2ccc(C(F)(F)F)cc21 (stereo not drawn)	CHRM4 antagonist 45
O=[N+]([O-])c1ccc(C=CC=Cc2ccccc2)cc1	none
CCOC(=O)C1CCN(Cc2ccc(OCc3ccccc3)cc2)CC1	CHRM4 antagonist 39
Cc1cc(O)ccc1-c1cc(C(=O)NCc2ccc(F)cc2)[nH]n1	M5 ag 33
CCCN(C)C1CN(Cc2cn(Cc3cccc(C(F)(F)F)c3)nn2)S(=O)(=O)C1 (stereo not drawn)	none
O=C(CSc1ccc2ccccc2n1)NCCC1=CCCCC1	M5 antag 30
CCc1nnc(SCc2ccc(C(=O)OC)o2)n1N	CHRM5 PAM 19.2
Cc1ccccc1C(=O)NNC(=O)CCCCC(=O)NNC(=O)c1ccccc1C	none
O=C(Nc1cnn(Cc2ccc(Cl)cc2Cl)c1)c1cc(-c2cccs2)on1	CHRM4 PAM 31
O=C(NCc1ccco1)c1ccc2sc([C@@H]3O[C@H](CO)[C@H](O)[C@H](O)[C@H]3O)nc2c1	none
CSCCC(NC(=O)COc1ccccc1)C(=O)NCCOc1ccccc1 (stereo not drawn)	none
COc1cc(C(=O)Oc2cccc(Nc3ncnc4ccccc34)c2)cc(OC)c1OC	M5 antag 29, CHRM4 antagonist 31
COc1cccc(S(=O)(=O)Nc2cccc(C(=O)N3CCCC3)c2)c1	none
Cc1ccc(S(=O)(=O)NCCC(=O)N2CCC(C(N)=O)CC2)cc1C	CHRM4 PAM 26
CC1Cc2ccccc2N1C(=O)Cn1cnc2c1c(=O)n(C)c(=O)n2C (stereo not drawn)	none
O=c1cccc(-c2ccccc2)[nH]1	CHRM5 PAM 30
Cn1cc(S(=O)(=O)N2CCc3ccccc32)cc1C(=O)NC(C)(C)C	M5 antag 41.4, CHRM4 antagonist 37.5
CN(C(=O)CN1C(=O)C2C3CC(C(Br)C3Br)C2C1=O)C1CCCCC1 (stereo not drawn)	none
CSc1nsc(SC)c1C(=O)Nc1ccc(C(C)(C)C)cc1	none
COCCn1c(SCC(=O)Nc2ccc(NC(=O)c3ccco3)c(OC)c2)nc2ccccc2c1=O	CHRM4 PAM 20
Cc1cn([C@H]2C[C@H](O)[C@@H](COS(=O)(=O)O)O2)c(=O)[nH]c1=O	none
COc1ccc(CCNc2c(C)c(C)nc3ncnn23)cc1	M5 antag 28.8
Cc1ccc(/C(CSc2nccn2-c2ncc(C(F)(F)F)cc2Cl)=N\O)cc1	none
CC(OC(=O)Cc1n[nH]c(=O)c2ccccc12)C(=O)Nc1cc(Cl)cc(Cl)c1 (stereo not drawn)	none
COc1ccc2c3c(cccc13)C(=O)CC2	M4 ag 78, M5 antag 29, M5 ag 34
CCn1c(COc2ccc(C)cc2)nnc1SCC(=O)C(C)(C)C	none
Cc1cc(C(C)(C)C)cc(C)c1C[n+]1ccc2ccccc2c1	CHRM4 antagonist 29.3
O=[N+]([O-])c1ccc(C[n+]2cccc3c4ccccc4ccc32)cc1	none
CC[N+](C)(CC)CCOC(=O)C(O)(c1ccccc1)C1CCCCC1 (stereo not drawn)	M5 antag 98, CHRM4 antagonist 99
O=C1NC(=S)S/C1=C\C=C\c1ccc([N+](=O)[O-])o1	M5 antag 48, CHRM4 antagonist 68, M5 ag 26
O=C(C[C@H]1C/C=C\C[C@@H](Cc2ccc(F)cc2)C(=O)OC[C@H]2CCCN2C1=O)NCCO	none
COc1ccc(-n2c(Cc3cccn3C)nnc2SCC(=O)Nc2cccc(OC)c2)cc1	CHRM4 PAM 18.5
COc1cc(NC(=O)c2sc(C)nc2C)c(OC)cc1NC(=O)c1ccccc1	none
COc1cc(OC)cc(C(=O)N2CCN(S(C)(=O)=O)CC2)c1	CHRM4 PAM 28, CHRM5 PAM 31
S=C(Nc1ccc(Cl)cc1)NC1CCCCC1	none
CN1CCN(CCCNC(=O)CCc2nnc3n(Cc4ccccc4Cl)c(=O)c4ccccc4n23)CC1	CHRM4 PAM 16
Cc1ccc(OC(=O)CCS(=O)(=O)c2ccc(C)cc2)cc1	CHRM4 PAM 17.5
CC(C)(C)c1ccc(OCCOc2ccc(C(C)(C)C)cc2NC=O)c(NC=O)c1	M5 antag 28, CHRM4 antagonist 31
O=C(NCCc1ccc2c(c1)OCO2)Oc1ccccc1	none
